Data published in ChEMBL document CHEMBL1141957, “Screening of electrophilic compounds yields an aziridinyl peptide as new active-site directed SARS-CoV main protease inhibitor” (Bioorg Med Chem Lett, 2005).

Target: Replicase polyprotein 1a (Severe acute respiratory syndrome-related coronavirus) (UniProt P0C6U8)
Experiment: Inhibition of Mpro in SARS-CoV at 100 uM in FRET-based assay
In short: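 Fluorimetric read-out: SARS-CoV Mpro cleavage of a FRET-pair-labeled peptide substrate. Percent inhibition reported as the mean of at least 2 independent assays.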

| Compound | inhibition [%] |
| --- | --- |
| COC(=O)C1CN1[C@@H](CC(=O)OCc1ccccc1)C(=O)OCc1ccccc1 (stereo partly specified) | 28 |
| COC(=O)CN1CC1C(=O)OC (stereo unspecified) | 30 |
| CCOC(=O)[C@H]1[C@H](C(=O)OCC)N1C(=O)[C@@H](NC(=O)OC(C)(C)C)C(C(C)C)N1CCC1 (stereo partly specified) | 16 |
| O=C(N[C@@H](Cc1ccccc1)C(=O)OCc1ccccc1)C1C(c2ccccc2)N1Cc1ccccc1 (stereo partly specified) | 30 |
| CC(C)[C@H](NC(=O)C1C(c2ccccc2)N1Cc1ccccc1)C(=O)OCc1ccccc1 (stereo partly specified) | 22 |
| C[C@H]1[C@@H](C(=O)N[C@@H](Cc2ccccc2)C(=O)OCc2ccccc2)N1Cc1ccccc1 (stereo partly specified) | 24 |
| COC(=O)C1CN1[C@@H](CCSC)C(=O)OC (stereo partly specified) | 28 |
| CCOC(=O)[C@H]1[C@H](C(=O)OCC)N1C(=O)[C@@H]1CCCN1C(=O)[C@H](CC(C)C)NC(=O)OC(C)(C)C | 16 |
| COC(=O)C1CN1[C@@H](C)C(=O)OC (stereo partly specified) | 39 |
| COC(=O)C1CN1[C@H](C(=O)OCc1ccccc1)C(C)C (stereo partly specified) | 20 |
| C[C@@H]1O[C@@H]1C(=O)N[C@@H](Cc1ccccc1)C(=O)OCc1ccccc1 | 28 |
| COC(=O)C1CN1[C@@H](CC(C)C)C(=O)OCc1ccccc1 (stereo partly specified) | 34 |
| CC[C@H](C)[C@@H](C(=O)OCc1ccccc1)N1CC1C(=O)OC (stereo partly specified) | 30 |
| CC(C)(C)OC(=O)N[C@H](C(=O)N1[C@H](C(=O)OCc2ccccc2)[C@H]1C(=O)OCc1ccccc1)N1CCCCC1 | 29 |
| COC(=O)C1CN1CC(=O)OCc1ccccc1 (stereo unspecified) | 26 |
| CCOC(=O)[C@H]1N[C@@H]1C(=O)NCC(=O)NCC(=O)OCc1ccccc1 | 54 |
| C[C@H]1O[C@H]1C(=O)N[C@@H](Cc1ccccc1)C(=O)OCc1ccccc1 | 15 |
| CC1C(C(=O)N[C@@H](Cc2ccccc2)C(=O)OCc2ccccc2)N1Cc1ccccc1 (stereo partly specified) | 34 |
| COC(=O)C1CN1[C@H](C(=O)OC)C(C)C (stereo partly specified) | 30 |
| COC(=O)C1CN1CCCC[C@H](NC(=O)OCc1ccccc1)C(=O)OC (stereo partly specified) | 48 |
| CCOC(=O)C1OC1C(=O)N[C@@H](Cc1ccccc1)C(=O)OCc1ccccc1 (stereo partly specified) | 22 |
| CC(C)[C@H](NC(=O)[C@@H]1O[C@@H]1C)C(=O)OCc1ccccc1 | 10 |

Target: Replicase polyprotein 1a (Severe acute respiratory syndrome-related coronavirus) (UniProt P0C6U8)
Experiment: Inhibition of Mpro in SARS-CoV at 100 uM in HPLC assay

| Compound | inhibition [%] |
| --- | --- |
| CCOC(=O)[C@H]1N[C@@H]1C(=O)NCC(=O)NCC(=O)OCc1ccccc1 | 75 |

Target: Procathepsin L (Homo sapiens, UniProt P07711)
Experiment: Inhibitory activity against cathepsin L

Chain of Procathepsin L (P07711 whole entry): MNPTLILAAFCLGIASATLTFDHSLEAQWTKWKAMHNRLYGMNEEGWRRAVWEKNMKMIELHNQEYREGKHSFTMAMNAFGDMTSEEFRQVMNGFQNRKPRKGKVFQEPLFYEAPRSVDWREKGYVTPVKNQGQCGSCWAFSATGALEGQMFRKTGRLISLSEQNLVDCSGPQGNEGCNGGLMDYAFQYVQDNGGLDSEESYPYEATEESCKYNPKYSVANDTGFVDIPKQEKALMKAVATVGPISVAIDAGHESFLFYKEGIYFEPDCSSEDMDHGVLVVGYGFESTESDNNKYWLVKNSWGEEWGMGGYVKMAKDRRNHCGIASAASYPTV

| Compound | Ki [µM] |
| --- | --- |
| CCOC(=O)[C@H]1[C@H](C(=O)OCC)N1C(=O)[C@@H](NC(=O)OC(C)(C)C)C(C(C)C)N1CCC1 (stereo partly specified) | 4.8 |
| CC(C)(C)OC(=O)N[C@H](C(=O)N1[C@H](C(=O)OCc2ccccc2)[C@H]1C(=O)OCc1ccccc1)N1CCCCC1 | 6.4 |

Target: Replicase polyprotein 1a (Severe acute respiratory syndrome-related coronavirus) (UniProt P0C6U8)
Experiment: Inhibition of Mpro in SARS-CoV at 100uM

| Compound | inhibition [%] |
| --- | --- |
| C[C@H]1O[C@H]1C(=O)N[C@H](Cc1ccccc1)C(=O)OCc1ccccc1 | < 10 |
| COC(=O)[C@H]1N[C@H]1C(=O)OC | < 10 |
| COC(=O)C1C(c2ccccc2)N1Cc1ccccc1 (stereo unspecified) | < 10 |
| CCOC(=O)N1C(C)C1(C(=O)OC)C(=O)OC (stereo unspecified) | < 10 |
| CCOC(=O)C1C(C)N1Cc1ccccc1 (stereo unspecified) | < 10 |
| C[C@H]1O[C@H]1C(=O)N[C@@H](Cc1ccccc1)C(=O)O | < 10 |
| COC(=O)C1(C(=O)OC)C(C)N1C(=O)OC(C)(C)C (stereo unspecified) | < 10 |
| CCOC(=O)[C@H]1N[C@H]1C(=O)OCC | < 10 |
| COC(=O)CN1CC1C(=O)N[C@@H](Cc1ccccc1)C(=O)OC (stereo partly specified) | < 10 |
| C[C@@H]1O[C@@H]1C(=O)N[C@H](Cc1ccccc1)C(=O)O | < 10 |
| C[C@H]1O[C@H]1C(=O)O | < 10 |
| CCOC(=O)[C@H]1N[C@@H]1C(=O)N[C@H](C(=O)OCc1ccccc1)[C@@H](C)CC | < 10 |
| COC(=O)C1(C(=O)OC)NC1C (stereo unspecified) | < 10 |
| CC(C)C[C@@H]1O[C@@H]1[C@H](Cc1ccccc1)NC(=O)OC(C)(C)C | < 10 |
| C[C@@H]1O[C@@H]1C(=O)N[C@H](Cc1ccccc1)C(=O)OCc1ccccc1 | < 10 |
| COC(=O)[C@H]1O[C@H]1C(=O)OC | < 10 |
